STAT1 act – activators of IFN-gamma induced STAT1 signaling; NIH 3T3 STAT1-luciferase reporter, luminescence; 100% = IFN-gamma alone, no compound; activation (% of control), % at 5.5 µM; hit rate 2.6% among 200,000; AID 932;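 active means activation above the screen-wide mean activation plus 3 SD, cut at about 130% in these data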;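 further: raw ratio to IFN-gamma control signal so 100% means no change and 0% no light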
NF-kB expr up – compounds increasing NF-kB expression in human neuronal cells | hit rate 1.6% among 190,000 | fold change at 12.5 µM | AID 1239 | NF-kB reporter expression; active compounds read high; in the data active means fold change above about 3.3
APP 5'UTR act – activates APP 5'UTR luciferase reporter. hit rate 1% among 190,000. activation, % at 2 µM. SH-SY5Y APP 5'UTR luciferase reporter, luminescence; zero percent = DMSO vehicle wells;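 active means activation above a set limit, based on mean plus 3 SD of controls, cut at about 140% in these data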
PERK inhibitor – blocks human PERK kinase; AID 1416; CHO PERK-DD fusion, SEAP luminescence translation reporter; Q9NZJ5; inhibition, % at 5.6 µM; hit rate 0.17% among 220,000;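 active means inhibition above the mean inhibition of all tested compounds plus 3 SD, set separately per screening campaign, cut at about 2.9% in these data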;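 further: PERK kinase domain activated by AP20187 dimerizer at 100 nM; 0% = DMSO with dimerizer and 100% = rapamycin at 8.4 µM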
AHR activator – human AHR activation | P35869 | hit rate 2.5% among 320,000 | AHR-responsive luciferase reporter cells, luminescence | activation, % at 5 µM; in the data active means activation above about 47%;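 further: 0% = vehicle wells and 100% = reference agonist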
Mdm2 ligase inh – inhibitors of human Mdm2 E3 ubiquitin ligase | Q00987 | cell-based MDM2 ubiquitination luciferase reporter, 2 h; 0 = plate control, 100 = twice control, blank-subtracted | signal enhancement, % at 5 µM | hit rate 0.11% among 210,000 | AID 1230;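 active means signal enhancement of 30% or more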;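 further: luminescence tracks abundance of the self-degrading MDM2-luciferase fusion protein; higher signal means inhibition of MDM2 E3 ligase activity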
Target sequence (Q00987 whole entry, looked up, the tested form may be a part): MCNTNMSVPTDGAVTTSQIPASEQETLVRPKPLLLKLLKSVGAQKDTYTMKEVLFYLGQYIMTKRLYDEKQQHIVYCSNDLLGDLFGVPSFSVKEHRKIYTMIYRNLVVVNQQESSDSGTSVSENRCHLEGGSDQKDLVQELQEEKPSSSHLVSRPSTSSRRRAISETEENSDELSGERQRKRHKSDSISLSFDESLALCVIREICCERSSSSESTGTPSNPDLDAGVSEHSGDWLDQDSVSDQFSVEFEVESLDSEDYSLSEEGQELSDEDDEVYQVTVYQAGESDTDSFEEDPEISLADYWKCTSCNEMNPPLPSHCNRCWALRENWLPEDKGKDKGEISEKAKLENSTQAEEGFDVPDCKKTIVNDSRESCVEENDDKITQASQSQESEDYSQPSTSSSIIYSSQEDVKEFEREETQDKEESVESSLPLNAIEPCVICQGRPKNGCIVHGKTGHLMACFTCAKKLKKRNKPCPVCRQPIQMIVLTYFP
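Assay system: mammalian cells stably expressing self-ubiquitinating, self-degrading MDM2 E3–luciferase fusion. Quantity: 2000 cells in each well. Medium: DMEM culture medium. Compound dosing: single-point 5 µM. Timing: cell settling 4 h, compound treatment 2 h, both 37 °C. Technique: luciferase luminescence. Read-out basis: percent signal gain over controls, blank-subtracted. Benchmarks: plate controls and plate blanks.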
* marks the source's active call; other numbers are inactive results; . = no result given. Sampled rows, rich in hits. Any-hit rate of the full collection: about 4.5%.

SMILES	STAT1 act	NF-kB expr up	APP 5'UTR act	PERK inhibitor	AHR activator	Mdm2 ligase inh
O=C(Cc1cccc2ccccc12)Nc1nc2ccccc2[nH]1	98	1	-9	-2	14	-14
Cc1cc(C(=O)CSc2ncnc3ccccc23)c(C)n1C1CC1	.	.	.	.	29	.
CCC(Oc1ccccc1)C(=O)OCC(=O)Nc1sccc1C(N)=O (stereo unspecified)	.	.	.	.	0	.
CCn1cc(Br)c(C(=O)Nc2sc3c(c2C(N)=O)CCCC3)n1	.	.	.	.	57*	.
COCc1cc(C)nc2sc(C(=O)N3CCCC3)c(N)c12	102	1.1	6	0	76*	-11
O=S(=O)(/N=C(/Nc1ccccn1)c1ccccc1)c1ccccc1	104	0.51	18	1	-1	-8
CCN1C(=O)CC(N2CCOCC2)C1=O (stereo unspecified)	97	1.1	-2	3.0*	1	-11
O=C1c2ccccc2-c2nc3ncnn3c(-c3ccccc3Cl)c21	102	1	-5	0	56*	-6
COc1ccc(C(C)(C)C)cc1NC(=O)c1[nH]c(C)c(C(C)=O)c1C	.	.	.	.	28	.
Nc1n[nH]c(C2CC2)c1N=Nc1ccc(Cl)c(Cl)c1	.	.	.	2	96*	-3
CC(Oc1ccc(Br)cc1)C(=O)NCC1(N2CCCCC2)CCCCC1 (stereo unspecified)	.	.	.	.	1	.
O=C(COc1ccc(F)cc1Cl)Nc1ccc(S(=O)(=O)Nc2nccs2)cc1	.	.	.	.	-4	.
Cc1noc(C)c1NC(=O)N(C)C[C@@H]1Oc2ccc(NC(=O)Cc3cn(C)c4ccccc34)cc2CC(=O)N([C@H](C)CO)C[C@@H]1C	.	.	.	.	14	.
Cc1ccc(N=Cc2nc(-c3ccco3)oc2O)cc1	141*	3.5*	75	0	3	-21
Cc1nc2cc(NC(=O)Nc3cccc4ccccc34)ccc2n1C	145*	2.3	110	2	-9	-10
Cc1nc2ccccn2c1C(=O)N/N=C/c1ccccc1	.	.	.	.	17	.
CCOC(=O)c1cnn(-c2ccccc2)c1N	99	1.9	13	0	-3	-15
CCN(CC)CCCN(C(=O)c1ccc(OC)cc1)c1nc(-c2ccc(OC)cc2)cs1	.	.	.	.	0	.
CCOc1ccc(C(=O)Nc2nnc(C)s2)cc1OCC	90	1.6	-8	1	50*	-13
Cc1ccc(C2=NNC(c3ccc(Cl)cc3)=Nc3ccccc32)o1	99	0.87	.	0	50*	-5
CC1=CC(C)(C)N2C(=O)C3(C(C#N)=C(N)Oc4cc(O)ccc43)c3cccc1c32 (stereo unspecified)	131*	0.97	-15	0	13	10
COc1ccc(N/C=C/C(=O)c2ccccc2)cc1	.	.	.	.	-1	.
CCn1c(SCC(=O)Nc2nccs2)nnc1-c1ccc(S(=O)(=O)N2CCCCC2)cc1	91	0.55	15	-1	2	-6
Cc1ccc(C)c(-c2csc(-c3cccnc3)n2)c1	.	.	.	.	-1	.
CCC(=O)Oc1ccc(C(=O)Nc2ccc3c(c2)OCO3)cc1	137*	1	142*	0	24	-15
SMILES	STAT1 act	NF-kB expr up	APP 5'UTR act	PERK inhibitor	AHR activator	Mdm2 ligase inh
Cc1ccc(C(=O)Cn2c(C(=O)O)cc3ccccc32)cc1	.	.	.	.	59*	.
CCCCC(=O)Nc1nc(C)c(-c2csc(Nc3cc(Cl)ccc3OC)n2)s1	107	1.2	-11	0	70*	-25
CC12CCC(=O)N1C(C(=O)Nc1cc(C(F)(F)F)ccc1N1CCCCC1)CS2 (stereo unspecified)	.	.	.	.	4	.
COc1ccccc1C(=O)NC1CCN(C(=O)Nc2ccc(F)cc2)CC1	.	.	.	.	5	.
CC(=O)N(/N=C/c1cccc(C)c1)c1nc(-c2ccc(Br)cc2)cs1	100	1.2	-12	1	78*	-10
CNC(=S)NNC(=O)c1oc2nc(-c3ccccc3)cc(C)c2c1N	.	.	.	0	56*	-2
O=C(COc1ccccc1)n1nc(-c2ccc(Cl)cc2)nc1NCc1ccco1	143*	1.8	54	0	-6	-1
Cc1cccc(OCCN2C(=O)c3ccccc3C2=O)c1	140*	1.9	18	0	13	-4
O=C(NCc1nc2ccccc2[nH]1)C1=C[C@@H](c2ccccc2)C[C@@H](OCCCCO)O1	100	0.97	-1	0	57*	.
O=C(Cc1coc2ccc3ccccc3c12)Nc1nnc(C2CC2)s1	85	0.91	12	0	69*	-18
OCCNc1nc(-c2ccccc2)nc2ccccc12	95	1	-11	1	30	-11
C/C(=N\Nc1cccc2cccnc12)c1ccccn1	61	0.97	272*	1	47*	-52
CCc1c(C2(O)CCCCC2)[nH]c2cc(C(F)(F)F)ccc12	.	.	.	.	34	.
O=C(Nc1ccc(Br)cc1Br)c1cccc2c1C(=O)N(C1CCCCC1)C2	.	.	.	.	0	.
CC(C)(C)c1ccc(NC(=O)Cn2cnc3cc([N+](=O)[O-])ccc3c2=O)cc1	109	0.84	4	1	11	-1
CNC(=S)N/N=C/c1ccc(-c2ccc(C(=O)O)cc2)o1	.	.	.	3	6	-7
CCOC(=O)C1=C(C)NC(C)=C(C(=O)OCC)C1c1ccc(O)cc1	90	1.5	6	-1	10	-9
O=C(Nc1cccc(C(=O)O)c1)Nc1ccc2c(c1)OCO2	.	.	.	.	-6	.
Cc1nc(Nc2ccc(C(=O)O)cc2)sc1-c1ccccc1	131*	.	160*	1	14	.
CC1(C)OC1COc1c2ccoc2cc2oc(=O)ccc12 (stereo unspecified)	101	1.1	-24	1	68*	2
CCCC(=O)Nc1nc(C)c(-c2csc(Nc3ccccc3C)n2)s1	101	0.82	8	0	15	-17
C/C(=N\NC(=O)c1nc2ccccn2c1C)c1ccco1	136*	0.97	-3	0	17	-30
CCCCN1CCc2c([nH]c3c(C)cccc23)C1=O	128	3.5*	87	1	-5	-6
c1ccc(-n2ncc3c(NC4CCCCCC4)ncnc32)cc1	.	.	.	.	-6	-6
COC(C)(C)[C@H](O)COc1c2ccoc2cc2oc(=O)ccc12	111	1.5	-4	0	57*	.
SMILES	STAT1 act	NF-kB expr up	APP 5'UTR act	PERK inhibitor	AHR activator	Mdm2 ligase inh
Cc1nn(-c2ccccc2)c2sc(C(=O)N3CCOCC3)cc12	121	2	73	0	78*	-9
COc1ccc(-c2cc(=O)c3cc(O)ccc3o2)cc1	145*	6.5*	129	1	0	-12
Cc1nn(CCCC(=O)NCc2ccco2)c(=O)c2nn(-c3ccccc3)c(C)c12	.	.	.	.	1	.
O=C(NCc1ccncc1)C1CCN(S(=O)(=O)c2ccccc2)CC1	.	.	.	.	-1	.
CCOC(=O)CC(NS(=O)(=O)c1ccc2[nH]c(=O)sc2c1)c1ccc(C)cc1 (stereo unspecified)	.	.	.	.	11	.
Cc1nc2ncnn2c(C)c1Cc1c(Cl)cccc1Cl	101	1.3	.	0	-3	.
O=c1c2[nH]c3ccccc3c2ncn1Cc1ccncc1	95	1	2	0	31	-9
COc1cccc(NC(=O)C2COc3ccccc3O2)c1 (stereo unspecified)	.	.	.	.	3	.
C/C(=N\NC(=O)Nc1ccccc1)c1ccc2ccccc2c1	100	0.97	8	1	70*	1
